Here are results for 29 molecules from ChEMBL document CHEMBL3875148, “Synthesis and biological evaluation of novel alkyl diamine linked bivalent β-carbolines as angiogenesis inhibitors” (Eur J Med Chem, 2016).

The source made the active and inactive calls. The rule behind the calls is not given here.

One series concerns EA.hy 926. Put plainly: Antimigratory activity against human EAhy926 cells assessed as inhibition of VEGF-induced cell migration incubated for 24 hrs by wound healing assay. Type of series: functional, cell-based.
Conditions: not given
The method, boiled down: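 Wound-healing scratch assay in EA.HY926 endothelial cells with VEGF stimulation. Compound tested across 0.3 to 30, with Endostar as positive control. Migration was compared against untreated cells.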
`CCCCn1c2ccccc2c2ccnc(CNCCCCCNCc3nccc4c5ccccc5n(CCCC)c34)c21`: the inhibition result is “Dose-dependent effect”.

System in another series: not listed separately
Put plainly: Antiproliferative activity against human EAhy926 cells measured after 48 hrs by MTT assay. Type of series: functional, cell-based. As to conditions: EA.hy 926, 48 h. In general terms: Tetrazolium assays rely on reduction of a dye to a coloured formazan, in cell work by metabolically active cells.
For orientation: IC50 means the concentration at which inhibition is half-maximal. Low readings indicate inhibition by little substance, high ones a need for much substance. Molecule `c1ccc(CCCn2c3ccccc3c3ccnc(CNCCCCCNCc4nccc5c6ccccc6n(CCCc6ccccc6)c45)c32)cc1` displayed a concentration for half-maximal inhibition (IC50) of 2.76 µM. For `CCCCCCn1c2ccccc2c2ccnc(CNCCCCNCc3nccc4c5ccccc5n(CCCCCC)c34)c21`, the IC50 was found to be 8.93 µM. `CCn1c2ccccc2c2ccnc(CNCCCNCc3nccc4c5ccccc5n(CC)c34)c21` came in with an IC50 of 7.77 µM. This IC50 and that of the molecule before are within 1.5-fold of each other.

`c1ccc(Cn2c3ccccc3c3ccnc(CNCCCNCc4nccc5c6ccccc6n(Cc6ccccc6)c45)c32)cc1` gave an IC50 of 8.89 µM. In the case of `CCCCCCn1c2ccccc2c2ccnc(CNCCCCCNCc3nccc4c5ccccc5n(CCCCCC)c34)c21`, the IC50 came to 5.16 µM. `CCCCn1c2ccccc2c2ccnc(CNCCCNCc3nccc4c5ccccc5n(CCCC)c34)c21` returned an IC50 of 8.39 µM. In the case of `CCCCCCn1c2ccccc2c2ccnc(CNCCCNCc3nccc4c5ccccc5n(CCCCCC)c34)c21`, the IC50 was 9.23 µM. As to `c1ccc(CCCn2c3ccccc3c3ccnc(CNCCCNCc4nccc5c6ccccc6n(CCCc6ccccc6)c45)c32)cc1`, it took 9.35 µM to reach half-maximal inhibition (IC50). This IC50 and that of the molecule before are within 1.5-fold of each other. As for `CCCCCCCCn1c2ccccc2c2ccnc(CNCCCCNCc3nccc4c5ccccc5n(CCCCCCCC)c34)c21`, 9.33 µM corresponded to half-maximal inhibition (IC50). Consider `Fc1ccc(Cn2c3ccccc3c3ccnc(CNCCCCNCc4nccc5c6ccccc6n(Cc6ccc(F)cc6)c45)c32)cc1`, for which it took 4.96 µM to reach half-maximal inhibition (IC50). `c1ccc(CCCn2c3ccccc3c3ccnc(CNCCCCNCc4nccc5c6ccccc6n(CCCc6ccccc6)c45)c32)cc1` came in with an IC50 of 4.78 µM. The IC50 values of the last two molecules are within 1.5-fold of each other.

`CC(C)n1c2ccccc2c2ccnc(CNCCCCCCNCc3nccc4c5ccccc5n(C(C)C)c34)c21` yielded an IC50 of 8.56 µM.

Turning to `CCCCCCn1c2ccccc2c2ccnc(CNCCCCCCNCc3nccc4c5ccccc5n(CCCCCC)c34)c21`, half-maximal inhibition (IC50) required 8.2 µM.

For `CC(C)Cn1c2ccccc2c2ccnc(CNCCCCCCNCc3nccc4c5ccccc5n(CC(C)C)c34)c21`, it took 5.55 µM to reach half-maximal inhibition (IC50).

For the molecule `c1ccc2c(c1)[nH]c1c(CNCCCCCNCc3nccc4c3[nH]c3ccccc34)nccc12`, 14.5 µM corresponded to half-maximal inhibition (IC50). The molecule `Cl.c1ccc2c(c1)[nH]c1c(CNCCCCNCc3nccc4c3[nH]c3ccccc34)nccc12` returned an IC50 of 25.8 µM. This IC50 lies about 1.8-fold higher than the previous one. On the same count and under the same terms, under `CCCCn1c2ccccc2c2ccnc(CNCCCCNCc3nccc4c5ccccc5n(CCCC)c34)c21` stands 4.37 µM. `Clc1cccc(Cn2c3ccccc3c3ccnc(CNCCCCCNCc4nccc5c6ccccc6n(Cc6cccc(Cl)c6)c45)c32)c1` came in with an IC50 of 4.69 µM. Still for that read-out and setting: under `CC(C)Cn1c2ccccc2c2ccnc(CNCCCCNCc3nccc4c5ccccc5n(CC(C)C)c34)c21` stands 8.06 µM. The same measure, in the same setting: under `CCCCn1c2ccccc2c2ccnc(CNCCCCCNCc3nccc4c5ccccc5n(CCCC)c34)c21` stands 2.16 µM; under `Cn1c2ccccc2c2ccnc(CNCCCCCCNCc3nccc4c5ccccc5n(C)c34)c21`, 11.5 µM. Molecule `CCCCCCCCn1c2ccccc2c2ccnc(CNCCCCCNCc3nccc4c5ccccc5n(CCCCCCCC)c34)c21` gave an IC50 of 8 µM. With `CCn1c2ccccc2c2ccnc(CNCCCCNCc3nccc4c5ccccc5n(CC)c34)c21`, the IC50 is 5.36 µM. Same read-out and setting: for `c1ccc(Cn2c3ccccc3c3ccnc(CNCCCCCCNCc4nccc5c6ccccc6n(Cc6ccccc6)c45)c32)cc1` the value was 3.81 µM. The same measure, in the same setting: for `COc1ccc(/C=C\c2cc(OC)c(OC)c(OC)c2)cc1OP(=O)(O)O` [FOSBRETABULIN] the value was 6.4 µM; for `Fc1ccc(Cn2c3ccccc3c3ccnc(CNCCCNCc4nccc5c6ccccc6n(Cc6ccc(F)cc6)c45)c32)cc1`, 8.87 µM; for `c1ccc(CCCn2c3ccccc3c3ccnc(CNCCCCCCNCc4nccc5c6ccccc6n(CCCc6ccccc6)c45)c32)cc1`, 3.22 µM. Turning to `Cn1c2ccccc2c2ccnc(CNCCCCNCc3nccc4c5ccccc5n(C)c34)c21`, the IC50 came out at 17 µM. On to `CCCCn1c2ccccc2c2ccnc(CNCCCCCCNCc3nccc4c5ccccc5n(CCCC)c34)c21`, for which the IC50 was found to be 2.92 µM. Against the preceding molecule, the IC50 is about 5.8-fold lower.

System in the next series: not listed separately
Put plainly: Aqueous solubility of the compound.
Conditions: not given
Format: physicochemical.
A word on the solubility: it is how much of the substance goes into solution per volume. The low end stands for little dissolved substance, the high end for much dissolved substance. The molecule `Cl.c1ccc2c(c1)[nH]c1c(CNCCCCNCc3nccc4c3[nH]c3ccccc34)nccc12` had a solubility of more than 10000 µg/mL.

The test system of the next series is EA.hy 926. Put plainly: Antiangiogenic activity against human EAhy926 cells assessed as inhibition of VEGF-induced capillary-like tube formation measured after 24 hrs by phase contrast microscopic analysis. Format: functional, cell-based.
Conditions: not given
The method, boiled down:
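EA.HY926 cells were plated on Matrigel-coated wells and treated for 24 h at 0.3–30. Capillary-like tubules with multicentric junctions were scored by imaging against compound-free controls.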
Regarding `CCCCn1c2ccccc2c2ccnc(CNCCCCCNCc3nccc4c5ccccc5n(CCCC)c34)c21`, the inhibition entry was “Dose-dependent effect”.

A further series is filed under the species Gallus gallus. Put plainly: Antiangiogenic activity against 5-day-old chicken egg chorioallantoic membrane at 0.3 to 30 uM/disc incubated for 48 hrs by microscopic analysis. Type of series: functional, tissue-based.
Conditions: not given
As for `CCCCn1c2ccccc2c2ccnc(CNCCCCCNCc3nccc4c5ccccc5n(CCCC)c34)c21`, the outcome was Active.
